Tests used:
[1] = organism: Homo sapiens; test: Modulation of LO-mediated RvE3 level in human M2 macrophages derived from IL4-polarized human monocyte derived macrophages at 3 uM preincubated for 15 mins followed by Escherichia coli (O6:K2:H1) challenge for 90 mins by LC-MS/MS analysis
Procedure, shortened: (§1)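 Monocytes differentiated 6 days with M-CSF (20 ng/ml), then polarized 48 h with IL-4 20 ng/ml (M2). Cells (2 × 10^6) in PBS/1 mM CaCl2 pre-incubated 15 min at 37 °C with 3 µM compound or 0.1% DMSO, then challenged with E. coli O6:K2:H1 (1:50) for 90 min. Lipid mediators extracted by SPE with deuterated internal standards and quantified by UPLC-MS/MS as % of vehicle.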

[2] = organism: Homo sapiens; test: Modulation of LO-mediated RvD5 level in human M2 macrophages derived from IL4-polarized human monocyte derived macrophages at 3 uM preincubated for 15 mins followed by Escherichia coli (O6:K2:H1) challenge for 90 mins by LC-MS/MS analysis; procedure, shortened: as §1

Activity [1]: 121%
Activity [2]: 134%
SMILES: O=C(O)c1ccc(N(Cc2cccc(OCc3ccccc3)c2)S(=O)(=O)c2ccc(-c3ccccc3)cc2)cc1
